This passage reports IC50 and Activity results from ChEMBL document CHEMBL1667733, “Cytotoxic amide alkaloids from Piper boehmeriaefolium” (J Nat Prod, 2011).

Values after ≈ are worked out from the molar mass of the structure shown. Active and inactive are the calls of the source. The calls are words filed in the database; no cut-off is given here.

This test deals with HeLa. Kind of test: Cytotoxicity against human HeLa cells after 72 hrs by MTT assay. It counts as functional, cell-based. The method, boiled down:
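HeLa cells in log-phase growth, harvested with 0.01% trypsin, seeded at 3.0 × 10^3 cells/well and grown overnight at 37 °C in humidified 5% CO2. Six concentrations (100.00, 33.33, 11.11, 3.70, 1.23, 0.41 µg/mL) added in triplicate. After 72 h at 37 °C, MTT added for 3 h more, supernatant removed, DMSO added. Absorbance read at 550 nm against 690 nm reference. Doxorubicin positive control.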
`O=C(CCCCCCC/C=C/c1ccc2c(c1)OCO2)N1CCCC1` displayed an IC50 of 2.67 µg/mL (≈ 7.77 µM).

In the case of `COc1cc(CCC(=O)n2cccc2)cc(OC)c1OC`, the result was inactive.

For the compound `O=C(CC/C=C/CCCC/C=C/c1ccc2c(c1)OCO2)N1CCCC1`, the IC50 worked out at 12.2 µg/mL (≈ 34.3 µM).

As for `O=C(CCCCCC/C=C/c1ccc2c(c1)OCO2)N1CCCC1`, 17.9 µg/mL (≈ 54.5 µM) corresponded to half-maximal inhibition (IC50).

In turn, `O=C(/C=C/C=C\CC/C=C/c1ccc2c(c1)OCO2)N1CCCC1` came in with an IC50 of 7.42 µg/mL (≈ 22.8 µM).

Regarding `COc1cccc2c1C(=O)c1c(O)c3c(c(O)c1C2=O)C[C@@](O)(C(=O)CO)C[C@@H]3O[C@H]1C[C@H](N)[C@H](O)[C@H](C)O1` [DOXORUBICIN], the IC50 turned out to be 0.163 µg/mL (≈ 0.3 µM).

In the case of `O=C(/C=C/C=C/CC/C=C/c1ccc2c(c1)OCO2)N1CCCC1`, 13.7 µg/mL (≈ 42.2 µM) corresponded to half-maximal inhibition (IC50).

As to `CCCCC/C=C/C=C/C=C/C(=O)N1CCCC1`, the outcome was inactive.

With `COc1cc(CCC(=O)n2cccc2)cc(OC)c1O`, the outcome was inactive.

Consider `CCCCC/C=C/C=C/C(=O)NCCc1ccc(O)c(OC)c1`, for which the result was inactive.

With `O=C(/C=C/C=C/CCCC/C=C/c1ccc2c(c1)OCO2)N1CCCC1`, the IC50 worked out at 11.6 µg/mL (≈ 32.8 µM).

On to `O=C(/C=C/CCCC/C=C/c1ccc2c(c1)OCO2)N1CCCC1` [BRACHYAMIDE B], for which the IC50 was found to be 15 µg/mL (≈ 45.7 µM). This IC50 and that of the compound before are within 1.5-fold of each other.

`CCCCC/C=C/C=C/C(=O)NCC[S+](C)[O-]` (stereo not drawn): the result was inactive.

By IC50 is commonly meant the concentration needed to halve the response being measured.
